Consider 2 compounds from ChEMBL document CHEMBL4396944, “A fluorogenic H2S-triggered prodrug based on thiolysis of the NBD amine” (Bioorg Med Chem Lett, 2019).

Molecules are shown by their SMILES. Active and inactive are the calls of the source.

The subject of data set [1] is Escherichia coli. The data set is described as follows: Antibacterial activity against Escherichia coli BL21(DE3) incubated for 12 hrs by UV-Vis spectrophotometric analysis. It is filed as functional, organism-based. In outline: (§1)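 E. coli grown in LB medium with the prodrug added, alone or together with 50 µM Na2S (H2S source) or 5 mM L-Cys. Cultures were incubated for 12 h, at 37 °C where stated, and growth was read as OD600 per sample. Controls: Na2S or L-Cys alone, and 30 nM NBD-SH by-product.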

For data set [2], the system named is Escherichia coli. Nature of the data set: Antibacterial activity against Escherichia coli BL21(DE3) at lower concentration incubated for 12 hrs by UV-Vis spectrophotometric analysis. Format: functional, organism-based. In a few lines:
as §1

Data set [3] is described as follows: Prodrug activation in pH 7.4 PBS buffer assessed as second order rate constant at 10 uM in presence of Na2S by UV-Vis spectrophotometric analysis. To be noted: pH 7.4, 10 µM.
Data set [4] has as its system Escherichia coli. The data set is described as follows: Antibacterial activity against Escherichia coli BL21(DE3) at 30 nM incubated for 12 hrs in presence of GSH by UV-Vis spectrophotometric analysis. Format: functional, organism-based.
A short description of data set [5]: Prodrug activation in pH 7.4 PBS buffer at 5 uM incubated for 30 mins in presence of 50 to 200 uM H2O2 by fluorescence assay. To be noted: pH 7.4, 0.5 h. In outline:
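Fluorescence of prodrug read in PBS after exposure to a range of H2O2 concentrations up to 200 µM.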

A short description of data set [6]: Prodrug activation in pH 7.4 PBS buffer assessed as absorption peak for NBD fluorophore formation at 10 uM in presence of Na2S by UV-Vis spectrophotometric analysis. To be noted: pH 7.4, 10 µM. In a few lines:
(§2)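 Absorption spectra recorded over time for 10 µM prodrug with 200 µM Na2S in 50 mM PBS, pH 7.4; bands followed at 350, 490 and new 530 nm; kinetics followed by intensity at 560 nm.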

Data set [7] can be described thus: Prodrug activation in pH 7.4 PBS buffer assessed as formation of ciprofloxacin by measuring reaction rate constant at 5 uM in presence of Na2S by fluorescence assay. To be noted: pH 7.4, 5 µM. In outline:
(§3)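 Fluorescence spectra over time of 5 µM prodrug with 100 µM Na2S in PBS, excitation 280 nm; emission at 415 nm versus time fitted to give kobs; kobs plotted against Na2S concentration, slope of linear fit gives k2.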

The nature of data set [8]: Prodrug activation in pH 7.4 PBS buffer at 5 uM incubated for 30 mins in presence of GSH by fluorescence assay. To be noted: pH 7.4, 0.5 h. In outline:
(§4)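 Fluorescence of prodrug checked in PBS after exposure to millimolar biothiols, 10 mM GSH or 5 mM Cys.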

A short description of data set [9]: Prodrug activation in pH 7.4 PBS buffer at 5 uM incubated for 30 mins in presence of Cys by fluorescence assay. Conditions: pH 7.4, 0.5 h. In a few lines:
as §4

Data set [10] concerns Escherichia coli. Nature of the data set: Antibacterial activity against Escherichia coli BL21(DE3) at 30 nM incubated for 12 hrs by UV-Vis spectrophotometric analysis. Format: functional, organism-based. In outline:
(§5)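 E. coli cultured in LB medium with additions of 30 nM prodrug, 30 nM NBD-SH, 50 µM Na2S, 5 mM L-Cys, or combinations (Na2S or L-Cys plus 30 nM prodrug); incubated 12 h, then bacterial density read as OD600.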

Data set [11] in a line: Prodrug activation in pH 7.4 PBS buffer assessed as ciprofloxacin formation by measuring increase in fluorescence at 5 uM in presence of Na2S at 415 nanometer by fluorescence assay. To be noted: pH 7.4, 5 µM, TDE = time-dependent effect. In a few lines: as §3
A short description of data set [12]: Solubility of compound in 20 mM PBS buffer at pH 7.4 in presence of Na2S by UV-Vis spectrophotometric analysis. Format: physicochemical.
Data set [13] is described as follows: Prodrug activation in pH 7.4 PBS buffer assessed as absorption peak for ciprofloxacin formation at 10 uM in presence of Na2S by UV-Vis spectrophotometric analysis. Conditions: pH 7.4, 10 µM. In outline:
as §2

Data set [14] deals with Escherichia coli. The data set is described as follows: Antibacterial activity against Escherichia coli BL21(DE3) at >0.2 uM incubated for 12 hrs by UV-Vis spectrophotometric analysis. It is filed as functional, organism-based.
Data set [15] deals with Escherichia coli. The data set is described as follows: Antibacterial activity against Escherichia coli BL21(DE3) incubated for 12 hrs in presence of Na2S by UV-Vis spectrophotometric analysis. It is filed as functional. In outline:
as §5

The nature of data set [16]: Prodrug activation in pH 7.4 PBS buffer assessed as ciprofloxacin formation by measuring increase in fluorescence at 5 uM in presence of Na2S at 415 nanometer by fluorescence assay relative to control. Conditions: pH 7.4, 5 µM. In outline: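 Prodrug at 5 µM mixed with Na2S (100 µM) in PBS; fluorescence spectra recorded over time, excitation 280 nm. Emission at 415 nm plotted against time and fitted to give k_obs. Repeated at several Na2S concentrations; slope of k_obs versus [Na2S] gives k2.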

Data set [17] deals with Escherichia coli. Nature of the data set: Antibacterial activity against Escherichia coli BL21(DE3) incubated for 12 hrs in presence of L-Cys by UV-Vis spectrophotometric analysis. It is filed as functional, organism-based. In a few lines: as §5
In data set [18] the test system is Escherichia coli. The data set is described as follows: Antibacterial activity against Escherichia coli BL21(DE3) at 30 nM incubated for 12 hrs in presence of H2S by UV-Vis spectrophotometric analysis. Format: functional, organism-based. In a few lines: as §5

With `O=[N+]([O-])c1ccc(S)c2nonc12`, the result with Escherichia coli [1] and in the data set with Escherichia coli [2] was inactive.
Broadly, the solubility is how much of the substance goes into solution per volume. One may read the MIC as the smallest concentration in the dilution series that meets the test's criterion for growth inhibition. Regarding `O=C(O)c1cn(C2CC2)c2cc(N3CCN(c4ccc([N+](=O)[O-])c5nonc45)CC3)c(F)cc2c1=O`, in data set [3], the k2 was 12.9 M⁻¹ s⁻¹. Further, the result in the data set on Escherichia coli [4] and in the data set with Escherichia coli [10] was inactive. The Drug metabolism result in [5] was “Metabolite_Notdetected”; in [8], “Metabolite_Notdetected”; in data set [9] it was “Metabolite_Notdetected”; in data set [11], “Tde”. Besides, the results for the Activity in data set [6] and in data set [13] were 490 nm and 350 nm, respectively. Further, in data set [7], the K was determined as 12 M⁻¹ s⁻¹. In addition, the solubility in [12] amounted to 17 µM. Further, the outcome in the data set on Escherichia coli [14], in the data set on Escherichia coli [17], with Escherichia coli [2] and with Escherichia coli [18] was Active. The minimum inhibitory concentration (MIC) with Escherichia coli [15] was 0.03 µM. In data set [16], the “fold change (FC)” value is 62.
